According to ChEMBL document CHEMBL1129032, “Synthesis and phospholipase A2 inhibitory activity of thielocin B3 derivatives” (J Med Chem, 1996):

Legend:
Phospholipase A2 = Phospholipase A2 (Homo sapiens, UniProt P04054); experiment: In vitro inhibition of human recombinant secretory Phospholipase A2 (group I).
Summary of the method: (§1)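 PLA2 enzymes: recombinant human group I or II, or group II purified from rat platelets (single ~14 kDa band on SDS-PAGE). Substrate was 1-palmitoyl-2-[1-14C]linoleoyl-PE diluted with egg-yolk PE to 2000 dpm/nmol. Reaction started by adding enzyme, adjusted so hydrolysis stayed below 20%. Compounds in DMSO (2% final) against a DMSO control. IC50 read graphically from % inhibition vs log concentration, three independent experiments in duplicate.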

[1] = biological target: T1, Phospholipase A2, membrane associated (Homo sapiens, UniProt P14555); experiment: In vitro inhibition of human recombinant secretory Phospholipase A2 (group II).; summary of the method: as §1
T1 sequence (P14555 whole entry): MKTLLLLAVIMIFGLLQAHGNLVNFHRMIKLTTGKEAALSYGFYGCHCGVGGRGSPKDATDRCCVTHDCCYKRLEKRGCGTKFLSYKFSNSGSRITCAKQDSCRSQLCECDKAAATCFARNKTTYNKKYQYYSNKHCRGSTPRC

[2] = biological target: T2, Phospholipase A2, membrane associated (Rattus norvegicus, UniProt P14423); experiment: In vitro inhibition of rat secretory Phospholipase A2 (group II).; summary of the method: as §1
T2 sequence (P14423 whole entry): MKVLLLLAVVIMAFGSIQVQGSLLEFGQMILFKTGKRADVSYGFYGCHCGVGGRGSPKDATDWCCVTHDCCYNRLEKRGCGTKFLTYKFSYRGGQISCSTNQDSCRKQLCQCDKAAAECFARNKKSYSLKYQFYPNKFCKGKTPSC

Rattus norvegicus [3] = organism: Rattus norvegicus; experiment: Inhibition of A-23187 stimulated Arachidonic acid production from rat platelets by 10 uM.; type: functional; design: scale not given: the % may be the effect or the level left
Summary of the method: (§2)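 Rat platelets from citrate-dextrose blood with PGE1 were sedimented and labelled with [3H]AA (20 µCi/mL, 2.0 h, room temperature), gel-filtered, and used at 5 × 10^8 cells/mL. Stimulation used A23187 2 µM (DMSO 0.4%) plus compound (DMSO 0.2%), stopped with 0.1 N HCl. [3H]AA and [3H]TXB2 were separated by TLC and counted. Result given as % of A23187-induced increase over DMSO control, mean ± SEM of three experiments.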

Rattus norvegicus [4] = organism: Rattus norvegicus; experiment: Inhibition of A-23187 stimulated Thromboxane B2 production from rat platelets by 10 uM.; type: functional; design: scale not given: the % may be the effect or the level left; summary of the method: as §2
[5] = biological target: T1, Phospholipase A2, membrane associated; experiment: In vitro inhibition of human recombinant secretory Phospholipase A2 (group II); No inhibition.; summary of the method: as §1
[6] = biological target: T2, Phospholipase A2, membrane associated; experiment: In vitro inhibition of rat secretory Phospholipase A2 (group II); No inhibition.; summary of the method: as §1

Phospholipase A2, sequence (P04054 whole entry): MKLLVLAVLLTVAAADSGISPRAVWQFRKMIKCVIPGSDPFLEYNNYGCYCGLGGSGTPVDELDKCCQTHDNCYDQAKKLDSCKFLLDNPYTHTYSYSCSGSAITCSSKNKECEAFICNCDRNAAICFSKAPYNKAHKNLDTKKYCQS

| SMILES | IC50 (Phospholipase A2) [nM] | IC50 [1] [nM] | IC50 [2] [nM] | IC50 [5] | IC50 [6] | Activity (Rattus norvegicus [3]) [%] | Activity (Rattus norvegicus [4]) [%] |
| --- | --- | --- | --- | --- | --- | --- | --- |
| COc1c(C)c(OC)c(C(=O)Oc2c(C)c(C)c(C(=O)O)c(OC)c2C)c(C)c1Cc1c(C)c(C(=O)Oc2c(C)c(C)c(C(=O)O)c(OC)c2C)c(OC)c(C)c1OC | 90000 | 2800 | 4600 |  |  |  |  |
| COc1c(C)c(OC(=O)c2c(C)c(C)c(OC(=O)CCC(=O)Oc3c(C)c(C)c(C(=O)Oc4c(C)c(C)c(C(=O)O)c(OC)c4C)c(OC)c3C)c(C)c2OC)c(C)c(C)c1C(=O)O | 60000 | 940 | 40 |  |  |  |  |
| COc1ccc([S+]([O-])c2ccc(OC)c(C(=O)Oc3c(C)c(C)c(C(=O)Oc4c(C)c(C)c(C(=O)O)c(OC)c4C)c(OC)c3C)c2)cc1C(=O)Oc1c(C)c(C)c(C(=O)Oc2c(C)c(C)c(C(=O)O)c(OC)c2C)c(OC)c1C | 11000 | 260 | 120 |  |  |  |  |
| COc1c(C)c(OC)c(C(=O)O)c(C)c1Cc1c(C)c(C(=O)Oc2c(C)c(C)c(C(=O)Oc3c(C)c(C)c(C(=O)O)c(OC)c3C)c(OC)c2C)c(OC)c(C)c1OC | > 100000 | 3000 | 3000 |  |  |  |  |
| COc1ccc(Sc2ccc(OC)c(C(=O)Oc3c(C)c(C)c(C(=O)Oc4c(C)c(C)c(C(=O)O)c(OC)c4C)c(OC)c3C)c2)cc1C(=O)Oc1c(C)c(C)c(C(=O)Oc2c(C)c(C)c(C(=O)O)c(OC)c2C)c(OC)c1C | 55000 | 130 | 49 |  |  | 2.8 | 0 |
| COc1c(C)c(OC(=O)c2c(C)c(C)c(OC(=O)c3c(C)cc(O)c(Cc4c(C)c(C(=O)Oc5c(C)c(C)c(C(=O)Oc6c(C)c(C)c(C(=O)O)c(OC)c6C)c(OC)c5C)c(O)c(C)c4O)c3O)c(C)c2OC)c(C)c(C)c1C(=O)O [THIELOCIN B3] | 18000 | 76 | 12 |  |  | 60.3 | 43.7 |
| Cc1c(O)c(Cc2c(C)c(C(=O)Oc3c(C)c(C)c(C(=O)Oc4c(C)c(C)c(C(=O)O)c(O)c4C)c(O)c3C)c(O)c(C)c2O)c(C)c(C(=O)Oc2c(C)c(C)c(C(=O)Oc3c(C)c(C)c(C(=O)O)c(O)c3C)c(O)c2C)c1O | > 100000 | 2400 | 950 |  |  |  |  |
| COc1ccc(Sc2ccc(OC)c(C(=O)Oc3c(C)c(C)c(C(=O)Oc4c(C)c(C)c(C(=O)O)c(OC)c4C)c(OC)c3C)c2)cc1C(=O)O | 100000 | 4100 | 2100 |  |  |  |  |
| COc1c(C)c(OC)c(C(=O)Oc2c(C)c(C)c(C(=O)Oc3c(C)c(C)c(C(=O)O)c(OC)c3C)c(OC)c2C)c(C)c1Cc1c(C)c(C(=O)Oc2c(C)c(C)c(C(=O)Oc3c(C)c(C)c(C(=O)O)c(OC)c3C)c(OC)c2C)c(OC)c(C)c1OC | > 100000 | 190 | 130 |  |  |  |  |
| CC1=C(CC/C(C)=C/CCC2=CC[C@H](C3=CC(=O)O[C@H]3O)O[C@H]2O)C(C)(C)CCC1 [MANOALIDE] |  | 1500 | 2000 |  |  |  |  |
| COc1ccc(Oc2ccc(OC)c(C(=O)Oc3c(C)c(C)c(C(=O)Oc4c(C)c(C)c(C(=O)O)c(OC)c4C)c(OC)c3C)c2)cc1C(=O)Oc1c(C)c(C)c(C(=O)Oc2c(C)c(C)c(C(=O)O)c(OC)c2C)c(OC)c1C | 6500 | 100 | 42 |  |  | 9 | 0 |

Now from value to molecule, other results behind:

| IC50 (Phospholipase A2) [nM] | IC50 [1] [nM] | IC50 [2] [nM] | IC50 [5] | IC50 [6] | SMILES | Activity (Rattus norvegicus [3]) [%] | Activity (Rattus norvegicus [4]) [%] |
| --- | --- | --- | --- | --- | --- | --- | --- |
| > 100000 | 75000 | 3400 |  |  | COc1ccc(Oc2ccc(OC)c(C(=O)Oc3c(C)c(C)c(C(=O)O)c(OC)c3C)c2)cc1C(=O)Oc1c(C)c(C)c(C(=O)O)c(OC)c1C |  |  |
| > 100000 | 230 | 120 |  |  | COc1c(C)c(OC(=O)c2c(C)c(C)c(OC(=O)c3cccc(C(=O)Oc4c(C)c(C)c(C(=O)Oc5c(C)c(C)c(C(=O)O)c(OC)c5C)c(OC)c4C)c3)c(C)c2OC)c(C)c(C)c1C(=O)O | 49.2 | 0.1 |
|  | 76000 | 320000 |  |  | CCN(CC)CCCC(C)Nc1c2ccc(Cl)cc2nc2ccc(OC)cc12 (stereo not drawn) [QUINACRINE] |  |  |
| 60000 | 840 | 360 |  |  | COc1c(C)c(OC(=O)c2c(C)c(C)c(OC(=O)c3c(C)c(CN[C@@H](C)c4ccccc4)c(O)c(C)c3O)c(C)c2OC)c(C)c(C)c1C(=O)O |  |  |
| 9000 | 69 | 50 |  |  | COc1ccc(S(=O)(=O)c2ccc(OC)c(C(=O)Oc3c(C)c(C)c(C(=O)Oc4c(C)c(C)c(C(=O)O)c(OC)c4C)c(OC)c3C)c2)cc1C(=O)Oc1c(C)c(C)c(C(=O)Oc2c(C)c(C)c(C(=O)O)c(OC)c2C)c(OC)c1C |  |  |
| > 100000 |  |  | Not Active | Not Active | COc1ccc(Sc2ccc(OC)c(C(=O)Oc3c(C)c(C)c(C(=O)Oc4c(C)c(C)c(C(=O)OCOC(=O)C(C)(C)C)c(OC)c4C)c(OC)c3C)c2)cc1C(=O)Oc1c(C)c(C)c(C(=O)Oc2c(C)c(C)c(C(=O)OCOC(=O)C(C)(C)C)c(OC)c2C)c(OC)c1C |  |  |
| > 100000 | 4800 | 2500 |  |  | COc1ccc(Sc2ccc(OC)c(C(=O)Oc3c(C)c(C)c(C(=O)O)c(OC)c3C)c2)cc1C(=O)Oc1c(C)c(C)c(C(=O)O)c(OC)c1C |  |  |
| > 100000 | 2200 | 330 |  |  | COc1c(C)c(OC(=O)c2c(C)c(C)c(OC(=O)/C=C/C(=O)Oc3c(C)c(C)c(C(=O)Oc4c(C)c(C)c(C(=O)O)c(OC)c4C)c(OC)c3C)c(C)c2OC)c(C)c(C)c1C(=O)O | 70.7 | 65.8 |
| 6600 | 240 | 35 |  |  | COc1cc(OC)c(C(=O)Oc2c(C)c(C)c(C(=O)Oc3c(C)c(C)c(C(=O)O)c(OC)c3C)c(OC)c2C)cc1Oc1cc(C)c(OC)c(C(=O)Oc2c(C)c(C)c(C(=O)Oc3c(C)c(C)c(C(=O)O)c(OC)c3C)c(OC)c2C)c1 | 19.7 | 0 |
| 100000 | 5800 | 880 |  |  | COc1c(C)c(OC(=O)c2c(C)c(C)c(OC(=O)c3cc(=O)cc(C(=O)Oc4c(C)c(C)c(C(=O)Oc5c(C)c(C)c(C(=O)O)c(OC)c5C)c(OC)c4C)o3)c(C)c2OC)c(C)c(C)c1C(=O)O | 55.2 | 46.3 |
| 135000 | 12000 | 3.3 |  |  | COc1c(C)c(OC(=O)c2c(C)c(C)c(OC(=O)C3=C(C)[C@@](C)(O)C4(O)Oc5c(C)c(OC)c(C(=O)Oc6c(C)c(C)c(C(=O)O)c(OC)c6C)c(C)c5C[C@@]4(C)C3=O)c(C)c2OC)c(C)c(C)c1C(=O)O (stereo partly drawn) [THIELOCIN A1] |  |  |
